{"data": "Experimental data collected from several papers", "organism": "Klebsiella pneumoniae", "read-out": "microbial growth"}
{"Compound": "Cc1c(NN=C(C#N)C2=NC(=O)CS2)c(=O)n(-c2ccccc2)n1C", "assay": "broth dilution", "MIC [µg/mL]": 0.98}
{"Compound": "COC(=O)c1cc(-c2ccc(OC)c(NC(=O)Nc3ccc(Cl)c(Cl)c3)c2)on1", "assay": "broth dilution", "system": "BAA1705", "MIC [µg/mL]": "> 64"}
{"Compound": "CCCCCCCCCC(=O)N[C@@H](Cc1c[nH]c2ccccc12)C(=O)N[C@H](CC(N)=O)C(=O)N[C@@H](CC(=O)O)C(=O)N[C@@H]1C(=O)NCC(=O)N[C@@H](CCCN)C(=O)N[C@@H](CC(=O)O)C(=O)N[C@H](C)C(=O)N[C@@H](CC(=O)O)C(=O)NCC(=O)N[C@H](CO)C(=O)N[C@@H]([C@H](C)CC(=O)O)C(=O)N[C@@H](CC(=O)c2ccccc2N)C(=O)O[C@@H]1C", "assay": "broth dilution", "system": "ATCC10031", "MIC [µg/mL]": "> 64"}
{"Compound": "COC(=O)c1cc(-c2cccc(NC(=O)Nc3ccccc3C)c2)on1", "assay": "broth dilution", "system": "BAA1705", "MIC [µg/mL]": "> 64"}
{"Compound": "CN[C@@H]1[C@H](O)[C@H](NC)[C@H]2O[C@@]3(O)C(=O)C[C@@H](C)O[C@H]3O[C@@H]2[C@H]1O", "assay": "broth dilution", "system": "ATCC33495", "MIC [µg/mL]": "> 200"}
{"Compound": "Fc1c(F)c(F)c(-c2c(F)c(F)c(F)c(F)c2F)c(F)c1F", "system": "ATCC13883", "MIC [µg/mL]": "> 250"}
{"Compound": "CCCCCCC#Cc1cncc(-c2nnc(Sc3ccc([N+](=O)[O-])cc3[N+](=O)[O-])n2C)c1", "MIC [µg/mL]": "≥ 20"}
{"Compound": "COC(=O)c1cc(-c2cccc(NC(=O)Nc3cccc(C#N)c3)c2)on1", "assay": "broth dilution", "system": "BAA1705", "MIC [µg/mL]": "> 64"}
{"Compound": "CCCCCCC#Cc1cncc(-c2nnc(SCc3cc([N+](=O)[O-])cc([N+](=O)[O-])c3)n2C)c1", "MIC [µg/mL]": "≥ 20"}
{"Compound": "Fc1c(F)c(F)c(F)c(F)c1F", "system": "ATCC13883", "MIC [µg/mL]": "> 250"}
